ChEMBL document CHEMBL1136723, “A novel atypical retinoid endowed with proapoptotic and antitumor activity” (J Med Chem, 2003)

How the values were obtained:
SAOS-2 = test: Antiproliferative effect of compound on SAOS cell line; assay type: functional, cell-based; conditions: Homo sapiens
Method in brief: (§1)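 Human tumor cell lines exposed to drug for 72 h. Growth was measured by cell counting. IC50, the concentration giving 50% inhibition of cell growth, was read from dose–response curves.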

U2OS = test: Antiproliferative effect of compound on U2OS cell line expressing wild-type p53; assay type: functional, cell-based; conditions: Homo sapiens; method in brief: as §1
HCT-116 = test: Antiproliferative effect of compound on HCT116 cell line expressing wild-type p53; assay type: functional, cell-based; conditions: Homo sapiens; method in brief: as §1
Me665/2/21 = test: Antiproliferative effect of compound on Me665/2/21 cell line expressing mutant p53; assay type: functional, cell-based; conditions: Homo sapiens; method in brief: as §1
IGROV-1 [1] = test: Antiproliferative effect of compound on IGROV-1 cell line expressing wild-type p53; assay type: functional, cell-based; conditions: Homo sapiens; method in brief: as §1
LNCaP = test: Antiproliferative effect of compound on LNcaP cell line expressing wild-type p53; assay type: functional, cell-based; conditions: Homo sapiens; method in brief: as §1
GBM = test: Antiproliferative effect of compound on GBM cell line expressing mutant p53; assay type: functional, cell-based; conditions: Homo sapiens; method in brief: as §1
LoVo = test: Antiproliferative effect of compound on LoVo cell line expressing wild-type p53; assay type: functional, cell-based; conditions: Homo sapiens; method in brief: as §1
DU-145 [2] = test: (§2) Apoptosis was determined my morphological analysis of propidium-iodide-stained cells following 24 hr exposure to IC80 (0.5 uM), value expressed as percentage of apoptotic cells versus total cell number; assay type: functional, Homo sapiens
IGROV-1 [3] = test: as §2; assay type: functional, Homo sapiens
DU-145 [4] = test: (§3) Apoptosis was determined my morphological analysis of propidium-iodide-stained cells following 48 hr exposure to IC80 (0.5 uM), value expressed as percentage of apoptotic cells versus total cell number; assay type: functional, Homo sapiens
IGROV-1 [5] = test: as §3; assay type: functional, Homo sapiens
A-431 = test: Antiproliferative effect of compound on A431 cell line expressing mutant p53; assay type: functional, cell-based; conditions: Homo sapiens; method in brief: as §1
DU-145 [6] = test: (§4) Apoptosis was determined my morphological analysis of propidium-iodide-stained cells following 72 hr exposure to IC80 (0.5 uM), value expressed as percentage of apoptotic cells versus total cell number; assay type: functional, Homo sapiens
IGROV-1 [7] = test: as §4; assay type: functional, Homo sapiens
DU-145 [8] = test: Antiproliferative effect of compound on DU145 cell line expressing mutant p53; assay type: functional, cell-based; conditions: Homo sapiens; method in brief: as §1
NCI-H460 = test: Antiproliferative effect of compound on H460 cell line expressing wild-type p53; assay type: functional, cell-based; conditions: Homo sapiens; method in brief: as §1
PC-3 = test: Antiproliferative effect of compound on PC3 cell line; assay type: functional, cell-based; conditions: Homo sapiens; method in brief: as §1
A2780 = test: Antiproliferative effect of compound on A2780/DX cell line; assay type: functional, cell-based; conditions: Homo sapiens; method in brief: as §1

| SMILES | IC50 (SAOS-2) | IC50 (U2OS) | IC50 (HCT-116) | IC50 (Me665/2/21) | IC50 (IGROV-1 [1]) | IC50 (LNCaP) | IC50 (GBM) | IC50 (LoVo) | Apoptosis (DU-145 [2]) | Apoptosis (IGROV-1 [3]) | Apoptosis (DU-145 [4]) | Apoptosis (IGROV-1 [5]) | IC50 (A-431) | Apoptosis (DU-145 [6]) | Apoptosis (IGROV-1 [7]) | IC50 (DU-145 [8]) | IC50 (NCI-H460) | IC50 (PC-3) | IC50 (A2780) |
| --- | --- | --- | --- | --- | --- | --- | --- | --- | --- | --- | --- | --- | --- | --- | --- | --- | --- | --- | --- |
| O=C(O)c1ccc2cc(-c3ccc(O)c(C45CC6CC(CC(C6)C4)C5)c3)ccc2c1 [O-DEMETHYLATED ADAPALENE] | 0.67 µM | 0.44 µM | 0.68 µM | 0.42 µM | 0.35 µM | 0.32 µM | 0.55 µM | 0.49 µM | 16% | 22% | 33% | 15% | 0.51 µM | 30% | 38% | 0.28 µM | 0.43 µM | 0.43 µM |  |
| O=C(O)/C=C/c1ccc(-c2ccc(O)c(C34CC5CC(CC(C5)C3)C4)c2)cc1 [ADAROTENE] | 0.25 µM | 0.26 µM | 0.32 µM | 0.25 µM | 0.23 µM | 0.12 µM | 0.18 µM | 0.15 µM | 24% | 42% | 44% | 46% | 0.25 µM | 50% | 44% | 0.1 µM | 0.19 µM | 0.21 µM | 0.1 µM |
